Data set [1] in a line: Metabolic stability in mouse liver microsomes assessed as recovery in presence of NADPH measured after 120 mins. It is filed as ADME, Microsome. As to conditions: read-out: Drug recovery.
For data set [2], the system named is Pseudomonas aeruginosa. The data set is described as follows: Inhibition of Pseudomonas aeruginosa IMPDH delta Bateman domain extracted form Escherichia coli BL21 (DE3)pDIA17 assessed as formation of NADH at 50 uM relative to control. The gist of the method:
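Bateman-domain-deleted IMPDH (E. coli or P. aeruginosa), His-tagged, made in E. coli BL21(DE3)/pDIA17. NADH formation at 340 nm, 30 °C, 0.2 mM IMP, 0.4 mM NAD⁺, 0.2 mM MgATP, 2 mM MgCl₂. Buffer: ec Tris-HCl 50 mM pH 9, KCl 100 mM; pa Tris-HCl 50 mM pH 8, KCl 100 mM. Compound 50 μM; % inhibition relative to uninhibited enzyme.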

Data set [3] relates to Staphylococcus aureus. The data set is described as follows: Antibacterial activity against methicillin-resistant Staphylococcus aureus ATCC 43300 assessed as growth inhibition at 32 ug/ml relative to control. It is filed as functional.
Data set [4] deals with Caco-2. The data set is described as follows: Cytotoxicity against human Caco-2 cells assessed as cell viability at 1 uM measured after 72 hrs by Alamar blue assay. As to conditions: caco-2, 72 h. It is filed as toxicity, cell-based. An outline of the steps: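 Confluent Caco-2 monolayers (seeded 1.10⁵ cells/cm², 48 h growth; DMEM 25 mM glucose, 10 % FBS, NEAA, 37 °C, 5 % CO₂) exposed 72 h; vehicle 0.1 % DMSO, 0.2 % Triton X-100 as cytotoxic control. Rinsed with PBS, 5 % Alamar Blue in FBS-free medium 30 min at 37 °C; resorufin fluorescence (ex 530/em 570 nm) relative to DMSO. Mean ± SEM, three independent experiments.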

The target of data set [5] is T1, Inosine-5'-monophosphate dehydrogenase (Pseudomonas aeruginosa (strain ATCC 15692 / DSM 22644 / CIP 104116 / JCM14847 / LMG 12228 / 1C / PRS 101 / PAO1)) (UniProt Q9HXM5).
T1 sequence (whole entry): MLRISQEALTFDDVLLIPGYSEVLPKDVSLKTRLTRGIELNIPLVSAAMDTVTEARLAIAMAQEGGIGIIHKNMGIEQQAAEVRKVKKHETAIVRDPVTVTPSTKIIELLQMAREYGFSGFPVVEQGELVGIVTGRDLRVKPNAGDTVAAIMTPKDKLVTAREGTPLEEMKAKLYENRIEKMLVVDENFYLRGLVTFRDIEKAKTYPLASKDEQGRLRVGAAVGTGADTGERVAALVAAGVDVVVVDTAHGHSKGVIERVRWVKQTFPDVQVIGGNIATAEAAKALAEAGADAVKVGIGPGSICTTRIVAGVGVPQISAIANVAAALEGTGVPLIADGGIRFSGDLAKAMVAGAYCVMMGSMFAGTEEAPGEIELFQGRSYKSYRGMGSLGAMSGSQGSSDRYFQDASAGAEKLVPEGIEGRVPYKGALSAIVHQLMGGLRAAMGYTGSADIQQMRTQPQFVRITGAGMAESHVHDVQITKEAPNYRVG
Put plainly: Non-competitive inhibition of Pseudomonas aeruginosa IMPDH in presence of 2 mM NAD+ by Michaelis-Menten equation. An outline of the steps:
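Steady-state kinetics of P. aeruginosa ΔBateman IMPDH: initial rates (NADH at 340 nm, 30 °C, Tris-HCl 50 mM pH 8, KCl 100 mM) measured across variable IMP at saturating 2 mM NAD⁺, without or with several inhibitor concentrations; data from at least three experiments fitted to Michaelis–Menten and shown as Lineweaver-Burk plots.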

Data set [6] relates to Staphylococcus aureus. Put plainly: Inhibition of Staphylococcus aureus IMPDH extracted form Escherichia coli BL21 (DE3)pDIA17 assessed as formation of NADH at 50 uM relative to control. The gist of the method: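 His-tagged wild-type IMPDH (E. coli, P. aeruginosa or S. aureus) made in E. coli BL21(DE3)/pDIA17, purified by metal-affinity then gel filtration. NADH formation followed at 340 nm, 30 °C, with 0.2 mM IMP, 0.4 mM NAD⁺, 0.2 mM MgATP, 2 mM MgCl₂. Buffers: pa Tris-HCl 50 mM pH 8; ec Tris-HCl 50 mM pH 8, KCl 50 mM; sa Na₂CO₃ 50 mM pH 9.2, KCl 20 mM. Compound at 50 μM; % inhibition vs compound-free activity.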

In data set [7] the target is T2, Inosine-5'-monophosphate dehydrogenase (Pseudomonas aeruginosa (strain ATCC 15692 / DSM 22644 / CIP 104116 / JCM14847 / LMG 12228 / 1C / PRS 101 / PAO1), UniProt Q9HXM5).
T2 sequence (Q9HXM5 whole entry): T1 sequence (whole entry)
Put plainly: Inhibition of Pseudomonas aeruginosa IMPDH extracted form Escherichia coli BL21 (DE3)pDIA17 assessed as formation of NADH. Particulars: read-out: I50.

The test system of data set [8] is Mycobacterium tuberculosis. The data set is described as follows: Inhibition of Mycobacterium tuberculosis TMP kinase using 0.05 dTMP and 0.5 mM MgATP by measuring NADH consumption at 20 uM by coupled spectrophotometric assay. An outline of the steps: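 Recombinant M. tuberculosis TMP kinase; activity at 30 °C by NADH consumption at 340 nm in a pyruvate kinase/lactate dehydrogenase/nucleoside diphosphate kinase coupled assay (2 units each). Medium: 50 mM Tris-HCl pH 7.4, 50 mM KCl, 2 mM MgCl2, 0.2 mM NADH, 1 mM phosphoenolpyruvate. ATP held at 0.5 mM and dTMP at 0.05 mM; compound at 20 μM.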

Molecules are shown by their SMILES. Activity calls are given as the source filed them. The calls are words filed in the database; no cut-off is given here.

`CC(C)(NC(=O)Nc1ccc(Cl)c([N+](=O)[O-])c1)c1cccc(-c2c[nH]cn2)c1`: in data set [1], the remaining at 2 h was > 95%. In addition, the inhibition in data set [2] is 99%; in data set [6], 89%. Also, the inhibition at 32 µg/mL in data set [3] was 79.3%. In addition, the Activity entry in data set [4] is “Non-toxic”. In data set [5], the inhibition result was “Active”. Further, in data set [7], the IC50 turned out to be 100 nM. Besides, the inhibition entry in data set [8] was “inactive”.

For the origin of these results see ChEMBL document CHEMBL6083235, “Synthesis, evaluation and mechanistic insights of novel IMPDH inhibitors targeting ESKAPEE bacteria” (Eur J Med Chem, 2024).
